Measured values taken from ChEMBL document CHEMBL1126033, “C-terminal modifications of nonpeptide renin inhibitors: improved oral bioavailability via modification of physicochemical properties” (J Med Chem, 1992).

Legend:
[1] = Bioavailability in ferret; conditions: in vivo
Mustela putorius furo [2] = experiment: Average area under curve value dosed at 0.3 mg/kg, iv in ferrets.; conditions: ferret, in vivo
[3] = Average peak plasma drug concentration after id dose of 10 mg/kg in ferrets(Plasma samples collected from arterial blood).; conditions: ferret
[4] = (§1) Average peak plasma drug concentration after id dose of 10 mg/kg in ferrets(Plasma samples collected from portal blood).; conditions: ferret
[5] = Average peak plasma drug concentration after iv dose of 0.3 mg/kg in ferrets.; conditions: ferret
Mustela putorius furo [6] = experiment: (§2) Average area under curve value dosed at 10 mg/kg, id in ferrets.; conditions: ferret, in vivo, other
[7] = Partition coefficient (logD6.5); conditions: octanol/water, pH 6.5
[8] = Partition coefficient (logD7.4); conditions: octanol/water, pH 7.4
Renin [9] = biological target: T1, Renin (Homo sapiens, UniProt P00797); assay type: cell-free, Plasma
T1 sequence (P00797 whole entry): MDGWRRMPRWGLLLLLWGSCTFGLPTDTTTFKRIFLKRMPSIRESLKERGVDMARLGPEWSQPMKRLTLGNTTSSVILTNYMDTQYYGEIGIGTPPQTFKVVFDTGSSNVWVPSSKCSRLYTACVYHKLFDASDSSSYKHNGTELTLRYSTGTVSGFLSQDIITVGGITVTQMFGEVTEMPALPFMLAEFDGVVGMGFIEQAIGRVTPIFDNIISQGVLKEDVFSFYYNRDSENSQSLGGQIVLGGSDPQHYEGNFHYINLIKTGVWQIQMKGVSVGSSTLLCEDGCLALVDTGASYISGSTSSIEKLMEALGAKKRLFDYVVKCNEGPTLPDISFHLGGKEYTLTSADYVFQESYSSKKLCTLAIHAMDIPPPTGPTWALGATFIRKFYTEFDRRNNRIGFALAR

Renin [10] = biological target: T1, Renin; experiment: In vitro activity against human renin (pH 6.0)
[11] = Bioavailability in monkey (i.d. dosing); assay type: ADME, organism-based; conditions: in vivo
Method in brief: (§3)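 Male cynomolgus monkeys (3–5 kg) salt-depleted with furosemide 5 mg/kg po on days 7 and 1 plus a low-salt diet. Fasted, pentobarbital anesthesia. Intraduodenal dose of 10 mg/kg as HCl salt solution. Portal and systemic plasma drug levels measured by bioassay. Bioavailability = dose-normalized AUCid/AUCiv ×100 (trapezoidal integration; iv fit biexponential), mean ± SEM.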

Mustela putorius furo [12] = experiment: as §2; assay type: ADME, organism-based; set-up: dose 10 mg/kg, route intraduodenal; conditions: ferret, in vivo, other
Method in brief: (§4)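 Fasted male Fitch ferrets (0.4–1.2 kg) under Inactin anesthesia (100–120 mg/kg ip), catheterized in carotid artery, jugular vein, portal vein and trachea. Single 10 mg/kg intraduodenal dose of HCl salt solution. 6 portal and 7 arterial samples taken over 180 min. Plasma drug measured by renin-inhibition bioassay with serial dilution and acetonitrile precipitation. AUC by trapezoidal integration; peak is the mean of each animal's maximum.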

[13] = Bioavailability in monkey (dose 10 mg/kg i.d.); assay type: ADME, organism-based; conditions: primates, in vivo; method in brief: as §3
[14] = as §1; assay type: ADME, organism-based, Mustela putorius furo; set-up: dose 10 mg/kg, route intraduodenal; conditions: ferret, read-out: Average peak Concn; method in brief: as §4
[15] = biological target: T2, Gastricsin (Homo sapiens) (UniProt P20142); experiment: Inhibitory activity against human Gastricsin at a concentration of 1 x 10e-5 M
T2 sequence (whole entry): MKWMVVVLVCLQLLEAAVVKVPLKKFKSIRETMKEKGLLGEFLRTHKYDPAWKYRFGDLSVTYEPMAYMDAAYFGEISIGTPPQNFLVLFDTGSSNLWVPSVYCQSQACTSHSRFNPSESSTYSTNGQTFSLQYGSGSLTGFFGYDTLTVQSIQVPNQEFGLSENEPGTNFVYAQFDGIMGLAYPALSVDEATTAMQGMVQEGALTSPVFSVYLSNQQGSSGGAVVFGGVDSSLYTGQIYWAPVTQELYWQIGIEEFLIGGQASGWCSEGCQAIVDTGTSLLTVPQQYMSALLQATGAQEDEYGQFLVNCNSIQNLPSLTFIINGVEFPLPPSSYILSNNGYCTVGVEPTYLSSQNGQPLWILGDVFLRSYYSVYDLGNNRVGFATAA

Pepsin A (Sus scrofa) = Pepsin A (Sus scrofa) (UniProt P00791); experiment: Inhibitory activity against porcine pepsin at a concentration of 1 x 10e-5 M
Pepsin A (Sus scrofa), sequence (P00791 60-385 limits assumed): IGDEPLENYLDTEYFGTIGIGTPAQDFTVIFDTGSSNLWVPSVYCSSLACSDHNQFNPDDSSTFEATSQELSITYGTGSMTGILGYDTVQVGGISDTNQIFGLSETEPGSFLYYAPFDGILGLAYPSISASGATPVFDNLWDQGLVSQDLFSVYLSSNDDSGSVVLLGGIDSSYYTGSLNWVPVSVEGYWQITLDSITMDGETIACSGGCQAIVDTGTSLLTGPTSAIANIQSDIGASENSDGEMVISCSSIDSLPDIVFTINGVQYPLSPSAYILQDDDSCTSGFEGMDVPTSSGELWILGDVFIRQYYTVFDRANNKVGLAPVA

[16] = biological target: Cathepsin D (Homo sapiens) (UniProt P07339); experiment: Inhibitory activity against human cathepsin D at a concentration of 1 x 10e-5 M
Cathepsin D (Homo sapiens), sequence (P07339 65-162 limits assumed): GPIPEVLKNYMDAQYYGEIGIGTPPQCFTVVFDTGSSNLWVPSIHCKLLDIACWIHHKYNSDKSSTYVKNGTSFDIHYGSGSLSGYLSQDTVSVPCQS
Cathepsin D (Homo sapiens), sequence (P07339 169-412 limits assumed): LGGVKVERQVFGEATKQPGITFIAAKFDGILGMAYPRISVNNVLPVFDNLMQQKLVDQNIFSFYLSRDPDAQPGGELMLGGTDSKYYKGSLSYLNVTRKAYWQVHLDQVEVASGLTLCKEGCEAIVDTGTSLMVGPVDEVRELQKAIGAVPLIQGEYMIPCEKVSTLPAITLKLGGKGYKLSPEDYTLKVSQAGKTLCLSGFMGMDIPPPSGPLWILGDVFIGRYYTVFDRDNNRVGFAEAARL
Method in brief: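 Human spleen cathepsin D, purified by hemoglobin affinity chromatography and assayed with hemoglobin substrate.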

[17] = biological target: T3, Cathepsin G (Homo sapiens) (UniProt P08311); experiment: Inhibitory activity against human cathepsin G at a concentration of 1 x 10e-5 M
T3 sequence (whole entry): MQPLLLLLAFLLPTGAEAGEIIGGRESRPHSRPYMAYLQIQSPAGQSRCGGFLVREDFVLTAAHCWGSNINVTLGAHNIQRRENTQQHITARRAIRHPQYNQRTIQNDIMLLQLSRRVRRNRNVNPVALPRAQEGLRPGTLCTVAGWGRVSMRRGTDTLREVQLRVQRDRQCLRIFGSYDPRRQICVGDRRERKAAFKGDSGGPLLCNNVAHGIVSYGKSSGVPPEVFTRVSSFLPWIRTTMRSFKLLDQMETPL
Method in brief: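 Human leukocyte cathepsin G, assayed with N-succinyl-Ala-Ala-Pro-Phe-4-nitroanilide substrate.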

Cathepsin D (Bos taurus) = biological target: T4, Cathepsin D (Bos taurus) (UniProt P80209); experiment: Inhibitory activity against bovine cathepsin D at a concentration of 1 x 10e-5 M
T4 sequence (whole entry): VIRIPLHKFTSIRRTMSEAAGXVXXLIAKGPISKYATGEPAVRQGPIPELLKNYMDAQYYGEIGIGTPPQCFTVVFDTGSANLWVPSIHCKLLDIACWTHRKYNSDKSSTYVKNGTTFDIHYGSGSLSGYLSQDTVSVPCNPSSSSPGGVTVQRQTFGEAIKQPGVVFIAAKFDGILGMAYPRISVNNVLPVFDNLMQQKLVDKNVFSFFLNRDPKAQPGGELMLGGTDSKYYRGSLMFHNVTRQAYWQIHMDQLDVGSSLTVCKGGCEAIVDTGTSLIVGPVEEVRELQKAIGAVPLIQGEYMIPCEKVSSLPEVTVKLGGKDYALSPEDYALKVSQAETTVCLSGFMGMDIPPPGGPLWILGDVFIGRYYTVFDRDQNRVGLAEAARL

[18] = Inhibitory activity against monkey plasma at pH 7.4; conditions: Cercopithecidae

Row | bioavailability [1] | Average AUC (Mustela putorius furo [2]) | Cmax ([3]; plasma (from arterial blood)) | Cmax ([4]; plasma (from portal blood)) | Cmax ([5]; plasma) | Average AUC (Mustela putorius furo [6]) | logD [7] | logD [8] | IC50 (Renin [9]) | IC50 (Renin [10]) | SMILES | further results
1 | 50% | 573 ng·h/mL | 5050 ng/mL | 4990 ng/mL | 2990 ng/mL | 9670 ng·h/mL | 2.3 | 3.1 | 5.9 nM |  | CCCC[C@H](O[C@@H](Cc1ccccc1)C(=O)N1CCC(OCOC)CC1)C(=O)N[C@@H](CC1CCCCC1)[C@@H](O)C[C@H](C(=O)NCCCN(C)C)C(C)C | 
2 | 16% | 673 ng·h/mL | 1540 ng/mL | 3220 ng/mL | 2230 ng/mL | 3530 ng·h/mL | > 4.5 | > 4.5 |  | 1.8 nM | CCCCNC(=O)[C@@H](C[C@H](O)[C@H](CC1CCCCC1)NC(=O)[C@H](CCCC)N[C@@H](Cc1ccccc1)C(=O)N1CCC(OCOC)CC1)C(C)C | 
3 | 62% | 245 ng·h/mL | 2070 ng/mL | 5250 ng/mL | 930 ng/mL | 5050 ng·h/mL | 3.8 | 4.6 | 12 nM | 1.5 nM | CCCC[C@H](N[C@@H](Cc1ccccc1)C(=O)N1CCC(OCOC)CC1)C(=O)N[C@@H](CC1CCCCC1)[C@@H](O)C[C@H](NC(=O)OCCN(C)C)C(C)C | 
4 |  |  |  |  |  |  |  |  |  |  | COc1ccc(C[C@H](NC(=O)CC(C)(C)N)C(=O)N[C@@H](Cc2cnc[nH]2)C(=O)N[C@@H](CC2CCCCC2)[C@@H](O)[C@@H](O)CC(C)C)cc1 | bioavailability ([11]; cercopithecidae): 1.7%
5 | 70% | 258 ng·h/mL | 2840 ng/mL | 5010 ng/mL | 920 ng/mL |  | 3.6 | 3.7 | 7.5 nM |  | CCCC[C@H](O[C@@H](Cc1ccccc1)C(=O)N1CCC(OCOC)CC1)C(=O)N[C@@H](CC1CCCCC1)[C@@H](O)C[C@H](NC(=O)OCCN1CCOCC1)C(C)C | Avg AUC, (Mustela putorius furo [12]): 363 µg/min/mL
6 |  |  |  |  |  |  |  |  |  |  | CCCC[C@H](N[C@@H](Cc1ccccc1)C(=O)N1CCC(OCOC)CC1)C(=O)N[C@@H](CC1CCCCC1)[C@@H](O)[C@@H](O)CC(C)C | bioavailability [13]: 2.9%
7 | 25% | 410 ng·h/mL | 2790 ng/mL |  | 3390 ng/mL | 3380 ng·h/mL | 4 | 4 | 3 nM |  | CCCC[C@H](O[C@@H](Cc1ccccc1)C(=O)N1CCC(OCOC)CC1)C(=O)N[C@@H](CC1CCCCC1)[C@@H](O)C[C@H](C(=O)NCCCn1ccnc1)C(C)C | Cmax [14]: 2420 ng/mL
8 | 34% | 682 ng·h/mL |  |  |  | 7700 ng·h/mL | 3.9 | 4.5 |  |  | CCCC[C@H](N[C@@H](Cc1ccccc1)C(=O)N1CCC(OCOC)CC1)C(=O)N[C@@H](CC1CCCCC1)[C@@H](O)C[C@H](C(=O)NCCCN1CCOCC1)C(C)C | Cmax ([3]; in vivo): 3490 ng/mL; Cmax ([4]; in vivo): 4350 ng/mL; Cmax ([5]; in vivo): 1310 ng/mL
9 | 28% | 588 ng·h/mL | 4830 ng/mL | 6010 ng/mL | 2110 ng/mL |  | 3.3 | 4.3 | 2.8 nM | 2.4 nM | CCCC[C@H](O[C@@H](Cc1ccccc1)C(=O)N1CCC(OCOC)CC1)C(=O)N[C@@H](CC1CCCCC1)[C@@H](O)C[C@H](C(=O)NCCCN1CCOCC1)C(C)C | bioavailability ([11]; primates): 16%; Avg AUC, (Mustela putorius furo [12]): 391 µg/min/mL; inhibition [15]: 11%; inhibition (Pepsin A (Sus scrofa)): 13%; inhibition [16]: 6%; inhibition [17]: 0%; inhibition (Cathepsin D (Bos taurus)): 3%; IC50 [18]: 1.5 nM
10 |  |  |  |  |  |  | 4.7 | 4.7 |  |  | CCCCNC(=O)[C@@H](C[C@H](O)[C@H](CC1CCCCC1)NC(=O)[C@H](CCCC)O[C@@H](Cc1ccccc1)C(=O)N1CCC(OCOC)CC1)C(C)C | bioavailability [13]: 2.5%
11 | 36% | 232 ng·h/mL | 1190 ng/mL | 1540 ng/mL | 1010 ng/mL | 2780 ng·h/mL | 3.6 | > 4 | 8.3 nM |  | CCCC[C@H](O[C@@H](Cc1ccccc1)C(=O)N1CCC(OCOC)CC1)C(=O)N[C@@H](CC1CCCCC1)[C@@H](O)C[C@H](NC(=O)OCCN(C)C)C(C)C | 
12 | 45% | 472 ng·h/mL | 2770 ng/mL | 4350 ng/mL | 1320 ng/mL | 7080 ng·h/mL | > 5 | > 5 | 3.7 nM | 1 nM | CCCC[C@H](O[C@@H](Cc1ccccc1)C(=O)N1CCC(OCOC)CC1)C(=O)N[C@@H](CC1CCCCC1)[C@@H](O)C[C@H](C(=O)NCCN1CCOCC1)C(C)C | 
13 |  |  |  |  |  |  | 4.8 | 4.8 |  |  | CCCC[C@H](O[C@@H](Cc1ccccc1)C(=O)N1CCC(OCOC)CC1)C(=O)N[C@@H](CC1CCCCC1)[C@@H](O)[C@@H](O)CC(C)C | bioavailability [13]: 2.5%
